Data taken from ChEMBL document CHEMBL5036324 (J Med Chem, 2021).
Activity calls are given as the source filed them. No cut-off for these calls is given here.

Columns and labels:
[1] = target: T1, TLR7 and TLR8 (Homo sapiens) (UniProt Q9NYK1+Q9NR97); experiment: Agonist activity at human TLR7/8 expressed in human PBMC cells assessed as induction of INF-alpha regulated IP-10 production at 0.1 to 32 ug/ml incubated for 12 hrs by multiplexed immunoassay; type: cell-based; details: filed as agonist, dose 0.1-32 µg/ml
How it was run: (§1)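 Healthy-volunteer PBMCs from a single donor were isolated by Ficoll−Hypaque gradient and plated at 2.0 × 10⁶ cells/mL. They were stimulated for 12 h with escalating compound concentrations. Supernatants were assayed in duplicate on a 41-analyte magnetic bead cytokine/chemokine panel read by Luminex. EC_max is the concentration giving maximal cytokine induction.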

CT26 [2] = experiment: Antitumor immunity against mouse CT26 cells implanted in BALB/c mouse assessed as increase in M1 to M2 like TAM ratio at 25 ug, ip administered once a week for 23 days by flow cytometry analysis; type: functional, organism-based; details: dose 25.0 µg, time 23.0 day
How it was run: (§2)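 CT26-bearing BALB/c mice (n = 5) were treated ip once weekly with agonist, alone or with anti-PD-1 (200 μg, twice weekly). Tumours were harvested 23 days after implantation, enzymatically and mechanically dissociated into single cells, and stained for surface markers plus intracellular FoxP3 after fixation/permeabilisation. Cells were gated within CD45⁺ for CD11c⁺ DCs, CD11b⁺F4/80⁺MHCII⁺ (M1), CD206⁺ (M2), CD3/CD4/CD8, and CD4⁺CD25⁺FoxP3⁺ Treg, then analysed by flow cytometry.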

[3] = target: T1, TLR7 and TLR8 (Homo sapiens); experiment: Agonist activity at human TLR7/8 expressed in human PBMC cells assessed as induction of IL-12p40 production by measuring concentration required to induce maximal response incubated for 12 hrs by multiplexed immunoassay; type: cell-based; details: filed as agonist; how it was run: as §1
CT26 [4] = experiment: Antitumor immunity against mouse CT26 cells implanted in BALB/c mouse assessed as increase in Teff/Treg ratio at 25 ug, ip administered once a week for 23 days by flow cytometry analysis; type: functional, organism-based; details: dose 25.0 µg, time 23.0 day; how it was run: as §2

| Structure (SMILES) | Activity [1] | Activity (CT26 [2]) | ECmax [3] [µg/mL] | Activity (CT26 [4]) |
| --- | --- | --- | --- | --- |
| COCCNc1nc(N)nc2ccc(Cc3ccc(CN(C)C)cc3)nc12 | Active | – | – | – |
| CCCCNc1nc(N)nc2ccc(Cc3ccc(CN(C)C)cc3)nc12 | – | Active | 0.1 | Active |
